Values after ≈ are worked out from the molar mass of the structure shown. Active and inactive are the calls of the source. The calls are words filed in the database; no cut-off is given here.

Test [1] has as its system Mycobacterium tuberculosis. Nature of the test: Antibacterial activity against Mycobacterium tuberculosis H37Rv at 32 ug/ml […] by agar dilution method. The test is classed as functional, organism-based.
For test [2], the system named is Staphylococcus. In words: Antibacterial activity against Staphylococcus MLS-16 MTCC 2940 after 24 hrs by agar dilution method. The test is classed as functional. To be noted: MLS-16 MTCC 2940, 24 h. In general terms: In agar dilution, organisms are placed on agar that contains the substance at set levels.
The subject of test [3] is Pseudomonas aeruginosa. In words: Antibacterial activity against Pseudomonas aeruginosa MTCC 2453 after 24 hrs by agar dilution method. The test is classed as functional. To be noted: MTCC 2453, 24 h.
For test [4], the system named is Micrococcus luteus. Nature of the test: Antibacterial activity against Micrococcus luteus MTCC 2470 at 80 ug/ml after 24 hrs by agar dilution method. Format: functional, organism-based.
The test system of test [5] is Candida albicans. Nature of the test: Antifungal activity against Candida albicans MTCC 3017 after 48 hrs by agar dilution method. Format: functional. To be noted: MTCC 3017, 48 h. The procedure, abridged: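 Same disk/dilution format as the antibacterial assay, on potato dextrose agar (39 g/L). Compounds were from DMSO stock, loaded at 1 to 80 per disk, in triplicate. Plates were incubated at 28 ± 2 °C for 48 h. MIC was the lowest amount that arrested growth. Equivalent DMSO served as solvent control.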

Test [6] relates to Bacillus subtilis. In words: Antibacterial activity against Bacillus subtilis MTCC 121 after 24 hrs by agar dilution method. Format: functional. To be noted: MTCC 121, 24 h.
The subject of test [7] is Raoultella planticola. Nature of the test: Antibacterial activity against Klebsiella planticola MTCC 530 at 80 ug/ml after 24 hrs by agar dilution method. The test is classed as functional, organism-based.
For test [8], the system named is Staphylococcus aureus. In words: Antibacterial activity against Staphylococcus aureus MTCC 96 after 24 hrs by agar dilution method. The test is classed as functional. To be noted: MTCC 96, 24 h.
In test [9] the test system is Escherichia coli. In words: Antibacterial activity against Escherichia coli MTCC 739 at 80 ug/ml after 24 hrs by agar dilution method. The test is classed as functional, organism-based.
The test system of test [10] is Micrococcus luteus. Nature of the test: Antibacterial activity against Micrococcus luteus MTCC 2470 after 24 hrs by agar dilution method. To be noted: MTCC 2470, 24 h. Format: functional.
Test [11] relates to Pseudomonas aeruginosa. In words: Antibacterial activity against Pseudomonas aeruginosa MTCC 2453 at 80 ug/ml after 24 hrs by agar dilution method. Format: functional, organism-based.
Test [12] relates to Candida albicans. Nature of the test: Antifungal activity against Candida albicans MTCC 3017 at 20 ug/ml after 24 hrs by disk diffusion method. To be noted: MTCC 3017, 24 h, read-out: IZ. The test is classed as functional. (In general: A growth-free zone around the sample is the usual read-out of agar diffusion tests.)

For orientation: MIC means the lowest concentration found to suppress growth. As for `O=C1O[C@@H](CNS(=O)(=O)c2ccc(F)c(F)c2)CN1c1ccc(N2CCOCC2)c(F)c1`, the outcome in test [1] and in test [4] was inactive. The minimum inhibitory concentration (MIC) in test [2], in [3], in [5] and in test [6] was 10 µg/mL (≈ 21.2 µM) throughout.
As for `CC(C)(C)OC(=O)N1CCN(c2ccc(N3C[C@H](CNS(=O)(=O)c4ccc(C(F)(F)F)cc4)OC3=O)cc2F)CC1`, the result in test [7], in test [1] and in test [9] was inactive. For the same molecule, the MIC in test [2] amounted to 10 µg/mL (≈ 16.6 µM); in test [3] it was 10 µg/mL (≈ 16.6 µM); in test [8], 10 µg/mL (≈ 16.6 µM); in test [10], 20 µg/mL (≈ 33.2 µM); in test [5], 20 µg/mL (≈ 33.2 µM); in test [6], 8 µg/mL (≈ 13.3 µM).
As for `O=C1O[C@@H](CNS(=O)(=O)c2cccs2)CN1c1ccc(N2CCSCC2)c(F)c1`, the result in [7], in test [1] and in test [9] was inactive. Besides, the minimal inhibitory concentration (MIC) came to 4 µg/mL (≈ 8.74 µM) in test [2]; 4 µg/mL (≈ 8.74 µM) in test [3]; 4 µg/mL (≈ 8.74 µM) in [8]; 6 µg/mL (≈ 13.1 µM) in [10]; 4 µg/mL (≈ 8.74 µM) in test [5]; 2 µg/mL (≈ 4.37 µM) in test [6].
With `O=C1O[C@@H](CNS(=O)(=O)c2cc(S(=O)(=O)c3ccccc3)cs2)CN1c1ccc(N2CCSCC2)c(F)c1`, the result in [7], in test [1], in test [4] and in test [9] was inactive. Besides, the MIC in test [2] was 6 µg/mL (≈ 10 µM); in [3] it was 8 µg/mL (≈ 13.4 µM); in test [8], 6 µg/mL (≈ 10 µM); in test [5] it was 8 µg/mL (≈ 13.4 µM); in [6], 8 µg/mL (≈ 13.4 µM).
With `CC(=O)Nc1nc(C)c(S(=O)(=O)NC[C@H]2CN(c3ccc(N4CCOCC4)c(F)c3)C(=O)O2)s1`, the outcome in test [7], in [4] and in [9] was inactive. In addition, the MIC in test [2] came to 20 µg/mL (≈ 38.9 µM); in [3] it was 8 µg/mL (≈ 15.6 µM); in [8] it was 20 µg/mL (≈ 38.9 µM); in [5], 20 µg/mL (≈ 38.9 µM); in test [6] it was 8 µg/mL (≈ 15.6 µM).
With `O=C1O[C@@H](CNS(=O)(=O)c2cccc(Cl)c2)CN1c1ccc(N2CCOCC2)c(F)c1`, the result in test [7], in test [1], in test [11] and in [9] was inactive. Also, the minimum inhibitory concentration (MIC) in test [2] was found to be 6 µg/mL (≈ 12.8 µM); in [8], 6 µg/mL (≈ 12.8 µM); in test [10], 8 µg/mL (≈ 17 µM); in test [5] it was 8 µg/mL (≈ 17 µM); in test [6] it was 6 µg/mL (≈ 12.8 µM).
As to `O=C1O[C@@H](CNS(=O)(=O)c2ccc(F)c(Cl)c2)CN1c1ccc(N2CCOCC2)c(F)c1`, the outcome in [7], in [1], in test [11] and in [9] was inactive. For the same molecule, the minimal inhibitory concentration (MIC) in test [2], in [8], in test [10], in test [5] and in [6] was 6 µg/mL (≈ 12.3 µM) throughout.
In the case of `CC(=O)c1ccc(S(=O)(=O)NC[C@H]2CN(c3ccc(N4CCSCC4)c(F)c3)C(=O)O2)cc1`, the outcome in test [7], in [1], in test [11], in test [4] and in test [9] was inactive. Further, the MIC in test [2] was found to be 8 µg/mL (≈ 16.2 µM); in [8], 8 µg/mL (≈ 16.2 µM); in [5], 20 µg/mL (≈ 40.5 µM); in test [6], 10 µg/mL (≈ 20.3 µM).
Consider `O=C1O[C@@H](CNS(=O)(=O)c2cccc3cccnc23)CN1c1ccc(N2CCOCC2)c(F)c1`, for which the result in test [7], in test [1] and in test [9] was inactive. Further, the MIC worked out at 10 µg/mL (≈ 20.6 µM) in [2]; 6 µg/mL (≈ 12.3 µM) in test [3]; 10 µg/mL (≈ 20.6 µM) in test [8]; 8 µg/mL (≈ 16.4 µM) in [10]; 20 µg/mL (≈ 41.1 µM) in [5]; 8 µg/mL (≈ 16.4 µM) in [6].
Regarding `O=C1O[C@@H](CNS(=O)(=O)c2cccc3cccnc23)CN1c1ccc(N2CCSCC2)c(F)c1`, the outcome in test [7], in [1], in test [4] and in test [9] was inactive. For the same molecule, the minimal inhibitory concentration (MIC) in test [2] worked out at 6 µg/mL (≈ 11.9 µM); in test [3], 8 µg/mL (≈ 15.9 µM); in test [8] it was 6 µg/mL (≈ 11.9 µM); in test [5], 8 µg/mL (≈ 15.9 µM); in test [6], 8 µg/mL (≈ 15.9 µM).
With `OC(Cn1cncn1)(Cn1cncn1)c1ccc(F)cc1F` [FLUCONAZOLE], in test [12], the zone of inhibition at 20 µg/mL was 20 mm. For the same molecule, the MIC in test [5] was found to be 1 µg/mL (≈ 3.27 µM).
As for `O=C1O[C@@H](CNS(=O)(=O)c2ccc(Oc3ccccc3)cc2)CN1c1ccc(N2CCOCC2)c(F)c1`, the outcome in test [7], in [1], in test [11] and in [9] was inactive. Besides, the MIC came to 4 µg/mL (≈ 7.58 µM) in [2]; 4 µg/mL (≈ 7.58 µM) in test [8]; 8 µg/mL (≈ 15.2 µM) in test [10]; 6 µg/mL (≈ 11.4 µM) in test [5]; 8 µg/mL (≈ 15.2 µM) in test [6].
In the case of `CC(=O)c1ccc(S(=O)(=O)NC[C@H]2CN(c3ccc(N4CCOCC4)c(F)c3)C(=O)O2)cc1`, the outcome in test [7], in [1], in test [11] and in test [9] was inactive. In addition, the minimal inhibitory concentration (MIC) in [2], in test [8], in test [10], in [5] and in test [6] was 6 µg/mL (≈ 12.6 µM) each time.
Turning to `CC(C)(C)OC(=O)N1CCN(c2ccc(N3C[C@H](CNS(=O)(=O)c4ccc(F)cc4)OC3=O)cc2F)CC1`, the outcome in [7], in [1] and in test [9] was inactive. Further, the minimal inhibitory concentration (MIC) in [2] stood at 10 µg/mL (≈ 18.1 µM); in test [3], 20 µg/mL (≈ 36.2 µM); in [8], 10 µg/mL (≈ 18.1 µM); in [10], 10 µg/mL (≈ 18.1 µM); in test [5] it was 10 µg/mL (≈ 18.1 µM); in test [6], 20 µg/mL (≈ 36.2 µM).
Turning to `O=C1O[C@@H](CNS(=O)(=O)c2ccc(F)c(F)c2F)CN1c1ccc(N2CCOCC2)c(F)c1`, the result in test [7], in [1], in test [4] and in test [9] was inactive. Further, the MIC was found to be 6 µg/mL (≈ 12.3 µM) in [2]; 8 µg/mL (≈ 16.3 µM) in [3]; 6 µg/mL (≈ 12.3 µM) in test [8]; 6 µg/mL (≈ 12.3 µM) in [5]; 6 µg/mL (≈ 12.3 µM) in [6].
Take `O=C1O[C@@H](CNS(=O)(=O)c2ccc(F)c(Cl)c2)CN1c1ccc(N2CCSCC2)c(F)c1`: the result in test [7], in test [1], in test [11], in test [4] and in test [9] was inactive. For the same molecule, the MIC in test [2] was determined as 8 µg/mL (≈ 15.9 µM); in [8] it was 8 µg/mL (≈ 15.9 µM); in [5], 20 µg/mL (≈ 39.7 µM); in test [6], 10 µg/mL (≈ 19.8 µM).
As for `O=C1O[C@@H](CNS(=O)(=O)c2ccc(C(F)(F)F)cc2)CN1c1ccc(N2CCSCC2)c(F)c1`, the result in test [7], in [1], in test [4] and in test [9] was inactive. Besides, the MIC was 8 µg/mL (≈ 15.4 µM) in test [2]; 8 µg/mL (≈ 15.4 µM) in test [3]; 8 µg/mL (≈ 15.4 µM) in test [8]; 8 µg/mL (≈ 15.4 µM) in test [5]; 10 µg/mL (≈ 19.2 µM) in test [6].
As to `CC(=O)Nc1nc(C)c(S(=O)(=O)NC[C@H]2CN(c3ccc(N4CCSCC4)c(F)c3)C(=O)O2)s1`, the result in test [7], in test [4] and in test [9] was inactive. Further, the minimal inhibitory concentration (MIC) in test [2] is 8 µg/mL (≈ 15.1 µM); in test [3], 8 µg/mL (≈ 15.1 µM); in test [8], 8 µg/mL (≈ 15.1 µM); in [5] it was 8 µg/mL (≈ 15.1 µM); in test [6] it was 10 µg/mL (≈ 18.9 µM).
As for `O=C1O[C@@H](CNS(=O)(=O)c2ccc(C(F)(F)F)cc2)CN1c1ccc(N2CCOCC2)c(F)c1`, the outcome in [7], in test [1] and in [9] was inactive. Moreover, the minimum inhibitory concentration (MIC) was 10 µg/mL (≈ 19.9 µM) in test [2]; 8 µg/mL (≈ 15.9 µM) in test [3]; 10 µg/mL (≈ 19.9 µM) in test [8]; 8 µg/mL (≈ 15.9 µM) in test [10]; 20 µg/mL (≈ 39.7 µM) in test [5]; 8 µg/mL (≈ 15.9 µM) in [6].
In the case of `O=C1O[C@@H](CNS(=O)(=O)c2cc(Cl)cc(Cl)c2)CN1c1ccc(N2CCOCC2)c(F)c1`, the result in test [7], in test [1], in test [4] and in [9] was inactive. Also, the MIC was determined as 8 µg/mL (≈ 15.9 µM) in test [2]; 40 µg/mL (≈ 79.3 µM) in test [3]; 8 µg/mL (≈ 15.9 µM) in test [8]; 8 µg/mL (≈ 15.9 µM) in [5]; 8 µg/mL (≈ 15.9 µM) in [6].

For the origin of these results see ChEMBL document CHEMBL2331333, “Synthesis, biological evaluation of new oxazolidino-sulfonamides as potential antimicrobial agents” (2013).
